Screening data: PubChem BioAssay, Johns Hopkins Ion Channel Center
KCNK3 inh: human KCNK3 channel inhibition, primary screen; B-score at 10 µM; O14649; actives 0.84% (n = 340,000); CHO-KCNK3 thallium flux, FluxOR fluorescence; active compounds read low;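 active means B-score under library mean minus 4 SD, starting fluorescence ratio at most library mean plus 5 SD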;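 further: more negative B-score means stronger inhibition of thallium flux through KCNK3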
KCNK9 inh: blocks the human KCNK9 two-pore domain potassium channel | Q9NPC2 | HEK293 KCNK9, FluxOR thallium flux fluorescence; active compounds read low | B-score at 10 µM | actives 1.2% (n = 310,000) | AID 488922;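 active means ratio B-score over 3 SD below the library mean, with starting fluorescence within 5 SD of its mean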;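 further: negative B-score means less thallium flux so channel inhibition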
KCNQ1 pot: human KCNQ1 channel potentiation or activation; P51787; B-score at 10 µM; actives 0.35% (n = 310,000); CHO-K1 KCNQ1, thallium flux FluxOR fluorescence; active compounds read high;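 active means fluorescence ratio B-score, a plate-corrected score, at least three library SD, with initial intensity B-score within 5 SD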
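Schedule – 37 °C overnight plating, 90-min dark dye load, 20-min compound pretreatment · System – stable KCNQ1 CHO-K1 line · Probe or stimulus – thallium- and potassium-containing depolarizing buffer · Measured by – kinetic FluxOR fluorescence, 10 s baseline plus 110 s post-stimulus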
KCNQ1 block: blocks the human KCNQ1 potassium channel; P51787; CHO-K1 KCNQ1, FluxOR thallium flux fluorescence; active compounds read high; B-score at 10 µM; actives 1.3% (n = 310,000);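 active means compounds whose thallium flux B-score, printed positive for inhibition, exceeds three library SD while starting fluorescence stays within three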;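 further: channel opened by potassium depolarization with thallium stimulus after 20 min compound exposure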
Kir21 block: inhibitors of mouse Kir2.1 inward-rectifier potassium channel. B-score at 10 µM. actives 0.85% (n = 310,000). AID 1672. HEK293-Kir2.1, FluxOR thallium flux fluorescence; active compounds read low. P35561;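 active means fluorescence ratio B-score at or below minus 3 SD of library scores, with starting-brightness B-score within 2 SD, cut at about -4.2 in these data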;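 further: channel flux triggered by added potassium and thallium sulfate stimulus; B-score of peak minus minimum fluorescence over baseline after thallium stimulus; more negative B-score means stronger Kir2.1 block with less thallium influx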
Target sequence (P35561 whole entry, looked up): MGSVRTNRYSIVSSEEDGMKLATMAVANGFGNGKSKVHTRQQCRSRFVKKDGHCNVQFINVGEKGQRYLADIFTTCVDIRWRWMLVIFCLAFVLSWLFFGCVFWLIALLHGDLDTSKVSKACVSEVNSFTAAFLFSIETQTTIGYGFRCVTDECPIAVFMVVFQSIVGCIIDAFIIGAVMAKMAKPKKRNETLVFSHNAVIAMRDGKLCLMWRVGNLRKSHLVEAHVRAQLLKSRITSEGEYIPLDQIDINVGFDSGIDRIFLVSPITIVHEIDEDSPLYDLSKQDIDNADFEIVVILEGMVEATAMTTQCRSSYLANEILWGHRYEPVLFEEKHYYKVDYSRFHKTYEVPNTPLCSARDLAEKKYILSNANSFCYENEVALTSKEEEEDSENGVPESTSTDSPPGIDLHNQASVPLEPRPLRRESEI
hERG protect: hERG (human) protection from proarrhythmic block; actives 0.51% (n = 310,000); activation (rescue from dofetilide block), less the hit threshold, % at 10 µM; CHO-hERG, FluxOR thallium flux, dofetilide IC70 present;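 active means activation above the mean of controls blocked by dofetilide plus 5 SD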;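 further: thallium influx through hERG after potassium depolarization seen as dye fluorescence rise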
* = called active by the depositor. Compounds with a hit are over-represented: about 3.8% of the library has one in this group of screens.

What do the screens show for `Cc1cccc(OCc2nnc(SCC(=O)N3c4ccccc4CCc4ccccc43)o2)c1`?
KCNK3 inh: inactive; KCNK9 inh: inactive; KCNQ1 pot: inactive; KCNQ1 block: inactive; Kir21 block: -0.92; hERG protect: -15

Results for CCC1Oc2ccccc2N(CC(=O)NCCCN2CCC(C)CC2)C1=O (stereo not drawn) ?
KCNK3 inh: inactive; KCNK9 inh: inactive; KCNQ1 pot: inactive; KCNQ1 block: inactive; Kir21 block: -0.07; hERG protect: 5.5*

What do the screens show for `Cc1cc(=O)[nH]c2sc(C(=O)N3c4ccccc4CC3C)c(N)c12` (stereo not drawn)?
KCNK3 inh: inactive

What do the screens show for `CCOC(=O)C1(Cc2cccc(OC)c2)CCCN(C(=O)c2cc(C)oc2C)C1` (stereo not drawn)?
KCNK3 inh: inactive; KCNK9 inh: inactive; KCNQ1 pot: inactive; KCNQ1 block: inactive; Kir21 block: -0.99; hERG protect: -15

Results for Cc1sc2ncnc(SCC(=O)NC(=O)c3cccn3C)c2c1C ?
KCNK3 inh: inactive; KCNK9 inh: inactive; KCNQ1 pot: 11*; KCNQ1 block: inactive; Kir21 block: 0.19; hERG protect: 1

Results for Cn1c(=O)c(Nc2ccc(Cl)cc2)c2c3c(cccc31)C(=O)c1ccccc1-2 ?
KCNK9 inh: inactive; KCNQ1 pot: inactive; KCNQ1 block: 9*; Kir21 block: -7.1; hERG protect: -8

Results for O=C(O)C(c1ccccc1)C1(O)CC2CCC1C2 (stereo not drawn) ?
KCNK3 inh: inactive

How did CC(C)(C)c1ccc(C(=O)NCCC(=O)N2CCCC2)cc1 do in these assays?
KCNK3 inh: inactive; KCNK9 inh: inactive; KCNQ1 pot: inactive; KCNQ1 block: inactive; Kir21 block: 1.7; hERG protect: -10

How did COc1ccc(CNc2oc(-c3cccc4ccccc34)nc2C#N)cc1 do in these assays?
KCNK3 inh: inactive; KCNK9 inh: -7.3*; KCNQ1 pot: inactive; KCNQ1 block: inactive; Kir21 block: 0.22; hERG protect: -6

Results for CC1=CC(C#N)(C#N)C(C#N)(C#N)C(c2ccccc2)N1 (stereo not drawn) ?
KCNK9 inh: inactive; KCNQ1 pot: inactive; KCNQ1 block: inactive; Kir21 block: -0.36; hERG protect: -10

Results for CCn1c(Cn2nnc(-c3ccccc3)n2)nnc1SCC(=O)Nc1cccc(C(C)=O)c1 ?
KCNK3 inh: inactive; KCNK9 inh: inactive; KCNQ1 pot: inactive; KCNQ1 block: inactive; Kir21 block: -2.4; hERG protect: -4

What do the screens show for `Cc1ccn2c(/C=N/OCc3ccc(F)cc3)c(-c3ccc(Cl)cc3)nc2c1`?
KCNK3 inh: inactive; KCNK9 inh: -7.4*; KCNQ1 pot: inactive; KCNQ1 block: inactive; Kir21 block: -3.9; hERG protect: -15

Results for CCN(CC)CCN(C(=O)c1ccc2c(c1)CCCC2)c1nc2ccc(C)cc2s1 ?
KCNK3 inh: inactive; KCNK9 inh: inactive; KCNQ1 pot: inactive; KCNQ1 block: 12*; Kir21 block: 0.68; hERG protect: -31

How did CCCN(Cc1ccco1)S(=O)(=O)c1ccc(OC)c(OC)c1 do in these assays?
KCNK3 inh: inactive; KCNK9 inh: inactive; KCNQ1 pot: inactive; KCNQ1 block: inactive; Kir21 block: -4.9*; hERG protect: -12

Results for CN(C)C(CNC(C(=O)Nc1ccc([N+](=O)[O-])cc1Br)c1ccccc1)c1ccccc1 (stereo not drawn) ?
KCNK3 inh: inactive; KCNK9 inh: inactive; KCNQ1 pot: inactive; KCNQ1 block: 9*; Kir21 block: 0.58; hERG protect: -13

What do the screens show for `O=[N+]([O-])c1ccc2nc(/C=C/c3ccc(Cl)cc3)[nH]c2c1`?
KCNK3 inh: inactive; KCNK9 inh: inactive; KCNQ1 pot: inactive; KCNQ1 block: 11*; Kir21 block: 0.67; hERG protect: -14

How did N#Cc1cn(CCOc2ccc(F)cc2)c2ccccc12 do in these assays?
KCNK3 inh: inactive; KCNK9 inh: inactive; KCNQ1 pot: inactive; KCNQ1 block: inactive; Kir21 block: 1.5; hERG protect: -8

Results for CCOC(=O)Cc1csc(NC(=S)NC(=O)c2ccccc2C)n1 ?
KCNK3 inh: inactive; KCNK9 inh: inactive; KCNQ1 pot: 16*; KCNQ1 block: inactive; Kir21 block: 2.2; hERG protect: 2

What do the screens show for `CCOc1ccc(NS(=O)(=O)c2ccc(C(=O)N3CCN(C(C)=O)CC3)cc2)cc1`?
KCNK3 inh: inactive; KCNK9 inh: inactive; KCNQ1 pot: inactive; KCNQ1 block: inactive; Kir21 block: 0.67; hERG protect: -7

What do the screens show for `Cc1cc(C)cc(-n2ncc3c2CCCC3NC(=O)c2csnn2)c1` (stereo not drawn)?
KCNK3 inh: inactive; KCNK9 inh: inactive; KCNQ1 pot: inactive; KCNQ1 block: inactive; Kir21 block: -0.14; hERG protect: 36*

Results for C=CCN1C(=O)S/C(=C/c2ccc(Sc3nc4ccccc4[nH]3)o2)C1=O ?
KCNK3 inh: inactive; KCNK9 inh: inactive; KCNQ1 pot: inactive; KCNQ1 block: 6*; Kir21 block: 0.04; hERG protect: -3

Results for C(=C\c1ccccc1)/CSc1nnc(-c2ccccn2)n1Cc1ccco1 ?
KCNK3 inh: inactive; KCNK9 inh: inactive; KCNQ1 pot: inactive; KCNQ1 block: inactive; Kir21 block: -7.9*; hERG protect: -17

How did CCCC(=O)Nc1nc(C)c(-c2csc(Nc3ccccc3OC)n2)s1 do in these assays?
KCNK3 inh: inactive; KCNK9 inh: inactive; KCNQ1 pot: inactive; KCNQ1 block: inactive; Kir21 block: -0.06; hERG protect: -14

Results for C=CCn1c(NS(=O)(=O)c2ccccc2)c(S(=O)(=O)c2ccc(C)cc2)c2nc3ccccc3nc21 ?
KCNK3 inh: inactive; KCNK9 inh: inactive; KCNQ1 pot: inactive; KCNQ1 block: inactive; Kir21 block: -0.53; hERG protect: -6

Results for CC1S/C(=N/N=C/c2ccco2)N(Cc2ccccc2)C1=O (stereo not drawn) ?
KCNK3 inh: inactive; KCNK9 inh: inactive; KCNQ1 pot: inactive; KCNQ1 block: inactive; Kir21 block: 0.02; hERG protect: -6

Results for CCC(NC(=O)c1oc2ccccc2c1COC)c1ccc(OC)cc1 (stereo not drawn) ?
KCNK3 inh: inactive; KCNK9 inh: inactive; KCNQ1 pot: inactive; KCNQ1 block: inactive; Kir21 block: -5.7*; hERG protect: -10

What do the screens show for `OCCCCNCc1ccc(OCc2ccc(Cl)cc2Cl)cc1`?
KCNK3 inh: inactive; KCNK9 inh: inactive; KCNQ1 pot: inactive; KCNQ1 block: inactive; Kir21 block: -7.1*; hERG protect: -17

How did COc1ccccc1NC(=S)NC(=O)c1ccc(Cn2cc(Br)cn2)cc1 do in these assays?
KCNK3 inh: inactive; KCNK9 inh: inactive; KCNQ1 pot: inactive; KCNQ1 block: inactive; Kir21 block: -0.68; hERG protect: -9

How did COc1ccc(NC(=O)C2CCN(S(C)(=O)=O)CC2)cc1 do in these assays?
KCNK3 inh: inactive; KCNK9 inh: inactive; KCNQ1 pot: inactive; KCNQ1 block: inactive; Kir21 block: -0.02; hERG protect: -9

How did Cc1cccc(Cn2c(O)c(N=NC(=S)Nc3ccccc3F)c3ccccc32)c1 do in these assays?
KCNK3 inh: inactive; KCNK9 inh: inactive; KCNQ1 pot: 8*; KCNQ1 block: inactive; Kir21 block: 0.15; hERG protect: 27*
